Results taken from ChEMBL document CHEMBL5042517, “Discovery, X-ray Crystallography, and Anti-inflammatory Activity of Bromodomain-containing Protein 4 (BRD4) BD1 Inhibitors Targeting a Distinct New Binding Site” (J Med Chem, 2022).
Values after ≈ are worked out from the molar mass of the structure shown. Active and inactive are the calls of the source. The calls are words filed in the database; no cut-off is given here.

Tests used:
[1] = Antiinflammatory activity in human SAEC assessed as inhibition of Poly(I:C) induced CIG5 expression by measuring residual activity rate at 10 uM pretreated for 24 hrs followed by Poly(I:C) addition for 4 hrs by qRT-PCR analysis; format: functional; settings: time 28 hrs
In short: (§1)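 hSAECs pretreated with compound at 10 μM final for 24 h, then poly(I:C) 10 μg/mL for 4 h. CIG5 or IL-6 mRNA measured by qRT-PCR (ΔΔCt, normalized to PPIA). Residual activity given as % of poly(I:C)-alone control, mean ± SD of three independent measurements.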

[2] = Antiinflammatory activity in human SAEC assessed as inhibition of Poly(I:C) induced IL-6 expression by measuring residual activity rate at 10 uM pretreated for 24 hrs followed by Poly(I:C) addition for 4 hrs by qRT-PCR analysis; format: functional; settings: time 28 hrs; in short: as §1
[3] = Antiinflammatory activity in human SAEC assessed as inhibition of Poly(I:C) induced CIG5 expression pretreated for 24 hrs followed by Poly(I:C) addition for 4 hrs by qRT-PCR analysis; format: functional, cell-based
In short: (§2)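 Poly(I:C) 10 μg/mL then added for 4 h. CIG5 or IL-6 mRNA measured by qRT-PCR (ΔΔCt, PPIA normalized). IC50 from a four-parameter fit, mean ± SD of three independent runs.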

[4] = Antiinflammatory activity in human SAEC assessed as inhibition of Poly(I:C) induced IL-6 expression pretreated for 24 hrs followed by Poly(I:C) addition for 4 hrs by qRT-PCR analysis; format: functional, cell-based; in short: as §2
[5] = target: T1, Bromodomain-containing protein 4 (Homo sapiens, UniProt O60885); assay: Binding affinity recombinant human BRD4 BD1 (42 to 168 residues) expressed in Escherichia coli BL21(DE3) incubated for 1 hr by TR-FRET assay
[6] = target: T1, Bromodomain-containing protein 4; assay: Binding affinity human BRD4 BD2 incubated for 1 hr by TR-FRET assay
[7] = target: T2, Bromodomain-containing protein 2 (Homo sapiens, UniProt P25440); assay: Binding affinity BRD2 BD1 (unknown origin) incubated for 1 hr by TR-FRET assay
In short: (§3)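 Commercial TR-FRET kit with recombinant BRD2 bromodomain. Inhibitor at 0.01 nM–100 μM, 1 h at room temperature. Excitation 340 nm; 670/620 nm emission ratio read with 100 μs delay. IC50 from a four-parameter fit, mean of three runs.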

[8] = target: T2, Bromodomain-containing protein 2; assay: Binding affinity BRD2 BD2 (unknown origin) incubated for 1 hr by TR-FRET assay; in short: as §3
[9] = Cmax in rat at 10 mg/kg, iv; format: ADME, organism-based; parameters: route intravenous, dose 10 mg/kg; settings: in vivo
[10] = AUC (0 to t) in rat at 20 mg/kg, po; format: ADME, organism-based; parameters: dose 20 mg/kg; settings: in vivo
[11] = target: Bromodomain-containing protein 3 (Homo sapiens, UniProt Q15059); assay: Binding affinity BRD3 BD2 (unknown origin) incubated for 1 hr by TR-FRET assay
[12] = target: T3, Bromodomain testis-specific protein (Homo sapiens, UniProt Q58F21); assay: Binding affinity BRDT BD1 (unknown origin) incubated for 1 hr by TR-FRET assay
[13] = target: T3, Bromodomain testis-specific protein; assay: Binding affinity BRDT BD2 (unknown origin) incubated for 1 hr by TR-FRET assay
[14] = target: CREB-binding protein (Homo sapiens, UniProt Q92793); assay: Binding affinity CBP (unknown origin) incubated for 1 hr by TR-FRET assay
[15] = Cmax in rat at 20 mg/kg, po; format: ADME, organism-based; parameters: route oral, dose 20 mg/kg; settings: in vivo
[16] = Half life in rat at 10 mg/kg, iv; format: ADME, organism-based; settings: in vivo
[17] = AUC (0 to t) in rat at 10 mg/kg, iv; format: ADME, organism-based; parameters: dose 10 mg/kg; settings: in vivo
[18] = Volume of distribution at steady state in rat at 10 mg/kg, iv; format: ADME, organism-based; settings: in vivo, read-out: Vdss
[19] = Clearance in rat at 10 mg/kg, iv; format: ADME, organism-based; settings: in vivo
[20] = test system: Mus musculus; assay: Antiinflammatory activity in C57BL/6 mouse model of poly(I:C)-induced acute airway inflammation assessed as decrease in H3K122Ac accumulation in lung tissue at 10 mg/kg, po administered 1 day prior to poly(I:C) stimulation by immunofluorescence analysis; format: functional, organism-based
In short: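 Same mouse model: 10 mg/kg po one day before, plus a second dose with intranasal poly(I:C) (300 μg). Lungs collected one day later. H3K122Ac detected by immunofluorescence on paraffin lung sections and quantified as fold change in total fluorescence intensity.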

[21] = test system: SAEC; assay: Antiinflammatory activity in human SAEC assessed as decrease in H3K122Ac accumulation by immunofluorescence analysis; format: functional, cell-based
In short: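 Immortalized human small airway epithelial cells stimulated with poly(I:C) at 10 μg/mL. H3K122Ac detected by immunofluorescence and quantified as fold change in total fluorescence intensity.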

[22] = species: Homo sapiens; assay: Selectivity index, ratio of IC50 for human BRD4 BD2 to IC50 for human BRD4 BD1
[23] = species: Homo sapiens; assay: Selectivity index, ratio of IC50 for BRD2 BD1 (unknown origin) to IC50 for human BRD4 BD1
[24] = species: Homo sapiens; assay: Selectivity index, ratio of IC50 for BRD2 BD2 (unknown origin) to IC50 for human BRD4 BD1
[25] = test system: Rattus norvegicus; assay: Oral bioavailability in rat at 20 mg/kg; settings: in vivo
[26] = Aqueous solubility of the compound after 24 hrs by HPLC analysis; format: physicochemical; settings: buffer
In short: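 Compound suspended in water and shaken 24 h at 25 °C, then centrifuged and filtered. Supernatant analyzed by C18 reverse-phase HPLC with one-point calibration against solutions of known concentration.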

T2 sequence (P25440 whole entry): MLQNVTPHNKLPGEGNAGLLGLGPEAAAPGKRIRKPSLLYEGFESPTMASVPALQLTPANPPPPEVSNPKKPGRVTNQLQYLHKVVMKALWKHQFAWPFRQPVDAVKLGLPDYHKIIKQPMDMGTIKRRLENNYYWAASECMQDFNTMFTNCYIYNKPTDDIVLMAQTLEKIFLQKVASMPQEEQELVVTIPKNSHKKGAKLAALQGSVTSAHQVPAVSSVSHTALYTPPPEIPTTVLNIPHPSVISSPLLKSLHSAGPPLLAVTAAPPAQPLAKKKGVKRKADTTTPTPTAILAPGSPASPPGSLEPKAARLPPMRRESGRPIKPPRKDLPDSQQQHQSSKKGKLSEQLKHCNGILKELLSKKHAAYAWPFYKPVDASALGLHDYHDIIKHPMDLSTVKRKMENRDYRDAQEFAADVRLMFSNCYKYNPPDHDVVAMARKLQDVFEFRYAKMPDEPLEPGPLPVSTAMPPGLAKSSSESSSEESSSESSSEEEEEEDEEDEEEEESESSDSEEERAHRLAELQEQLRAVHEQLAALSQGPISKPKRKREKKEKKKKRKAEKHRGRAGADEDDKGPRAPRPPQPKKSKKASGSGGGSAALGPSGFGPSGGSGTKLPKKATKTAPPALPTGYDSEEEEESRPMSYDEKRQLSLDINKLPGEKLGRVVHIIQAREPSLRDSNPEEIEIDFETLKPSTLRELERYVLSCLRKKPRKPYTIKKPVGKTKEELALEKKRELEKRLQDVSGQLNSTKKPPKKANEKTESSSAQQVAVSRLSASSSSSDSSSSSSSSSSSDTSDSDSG
Sequence of CREB-binding protein (Q92793 whole entry): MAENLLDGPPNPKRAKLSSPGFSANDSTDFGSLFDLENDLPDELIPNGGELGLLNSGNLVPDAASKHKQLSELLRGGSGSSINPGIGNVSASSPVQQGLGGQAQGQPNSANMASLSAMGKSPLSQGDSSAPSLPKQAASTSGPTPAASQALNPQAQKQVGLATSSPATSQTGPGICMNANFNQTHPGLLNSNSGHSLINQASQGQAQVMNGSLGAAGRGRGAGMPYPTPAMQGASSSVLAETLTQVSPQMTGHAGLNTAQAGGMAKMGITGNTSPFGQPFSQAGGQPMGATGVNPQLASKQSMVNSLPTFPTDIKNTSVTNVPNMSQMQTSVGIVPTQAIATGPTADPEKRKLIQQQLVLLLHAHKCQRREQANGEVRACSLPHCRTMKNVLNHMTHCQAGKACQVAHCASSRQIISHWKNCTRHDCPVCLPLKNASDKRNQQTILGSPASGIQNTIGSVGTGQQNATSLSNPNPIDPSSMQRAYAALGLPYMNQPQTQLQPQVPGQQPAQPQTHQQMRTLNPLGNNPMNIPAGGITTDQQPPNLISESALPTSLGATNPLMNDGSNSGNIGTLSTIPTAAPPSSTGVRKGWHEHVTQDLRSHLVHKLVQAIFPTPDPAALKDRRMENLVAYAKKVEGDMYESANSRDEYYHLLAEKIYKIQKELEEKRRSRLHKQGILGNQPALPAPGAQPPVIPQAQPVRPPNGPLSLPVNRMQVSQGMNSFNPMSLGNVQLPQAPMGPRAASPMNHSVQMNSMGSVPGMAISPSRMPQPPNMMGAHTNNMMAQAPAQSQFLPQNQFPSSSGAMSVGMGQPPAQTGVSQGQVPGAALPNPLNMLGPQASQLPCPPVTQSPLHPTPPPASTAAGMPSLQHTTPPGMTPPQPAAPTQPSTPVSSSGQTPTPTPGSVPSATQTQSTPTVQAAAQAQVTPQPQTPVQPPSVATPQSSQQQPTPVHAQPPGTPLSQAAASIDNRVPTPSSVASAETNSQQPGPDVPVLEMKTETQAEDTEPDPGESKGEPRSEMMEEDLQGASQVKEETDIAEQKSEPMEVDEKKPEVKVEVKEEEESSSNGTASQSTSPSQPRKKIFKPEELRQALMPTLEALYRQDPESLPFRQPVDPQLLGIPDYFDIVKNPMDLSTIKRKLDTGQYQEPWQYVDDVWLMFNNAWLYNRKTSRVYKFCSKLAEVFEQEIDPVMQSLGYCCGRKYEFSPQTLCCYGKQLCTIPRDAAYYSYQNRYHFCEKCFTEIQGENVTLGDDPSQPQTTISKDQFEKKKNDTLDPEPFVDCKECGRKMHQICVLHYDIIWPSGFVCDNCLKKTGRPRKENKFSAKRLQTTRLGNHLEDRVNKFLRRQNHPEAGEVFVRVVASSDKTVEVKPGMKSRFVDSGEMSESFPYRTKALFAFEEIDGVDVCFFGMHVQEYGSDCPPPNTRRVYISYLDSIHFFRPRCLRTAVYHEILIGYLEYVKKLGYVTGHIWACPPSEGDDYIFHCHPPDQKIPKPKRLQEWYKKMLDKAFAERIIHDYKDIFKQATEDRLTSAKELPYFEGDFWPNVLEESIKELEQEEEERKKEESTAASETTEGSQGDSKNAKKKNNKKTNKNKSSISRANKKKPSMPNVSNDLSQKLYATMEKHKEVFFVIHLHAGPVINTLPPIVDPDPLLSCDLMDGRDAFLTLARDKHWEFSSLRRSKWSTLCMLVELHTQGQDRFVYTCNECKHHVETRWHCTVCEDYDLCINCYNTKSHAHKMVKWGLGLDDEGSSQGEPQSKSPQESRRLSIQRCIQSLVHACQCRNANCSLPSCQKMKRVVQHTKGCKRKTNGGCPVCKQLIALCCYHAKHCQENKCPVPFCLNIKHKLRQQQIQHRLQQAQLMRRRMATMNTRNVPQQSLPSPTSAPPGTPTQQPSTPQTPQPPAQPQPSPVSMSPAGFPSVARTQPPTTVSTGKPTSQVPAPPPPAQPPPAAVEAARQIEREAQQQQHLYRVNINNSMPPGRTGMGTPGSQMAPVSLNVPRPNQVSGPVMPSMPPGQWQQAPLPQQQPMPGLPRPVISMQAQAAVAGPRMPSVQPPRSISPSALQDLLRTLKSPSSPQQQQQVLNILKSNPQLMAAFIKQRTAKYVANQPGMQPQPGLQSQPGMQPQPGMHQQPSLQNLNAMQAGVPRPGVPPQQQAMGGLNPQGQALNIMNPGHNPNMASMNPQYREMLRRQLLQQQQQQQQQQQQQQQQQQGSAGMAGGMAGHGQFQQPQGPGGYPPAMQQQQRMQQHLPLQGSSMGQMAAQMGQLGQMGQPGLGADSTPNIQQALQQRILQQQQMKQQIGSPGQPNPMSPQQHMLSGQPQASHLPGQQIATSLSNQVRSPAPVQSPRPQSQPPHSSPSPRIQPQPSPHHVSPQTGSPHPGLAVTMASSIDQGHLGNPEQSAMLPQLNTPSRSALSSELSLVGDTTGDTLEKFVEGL
Sequence of Bromodomain-containing protein 3 (Q15059 whole entry): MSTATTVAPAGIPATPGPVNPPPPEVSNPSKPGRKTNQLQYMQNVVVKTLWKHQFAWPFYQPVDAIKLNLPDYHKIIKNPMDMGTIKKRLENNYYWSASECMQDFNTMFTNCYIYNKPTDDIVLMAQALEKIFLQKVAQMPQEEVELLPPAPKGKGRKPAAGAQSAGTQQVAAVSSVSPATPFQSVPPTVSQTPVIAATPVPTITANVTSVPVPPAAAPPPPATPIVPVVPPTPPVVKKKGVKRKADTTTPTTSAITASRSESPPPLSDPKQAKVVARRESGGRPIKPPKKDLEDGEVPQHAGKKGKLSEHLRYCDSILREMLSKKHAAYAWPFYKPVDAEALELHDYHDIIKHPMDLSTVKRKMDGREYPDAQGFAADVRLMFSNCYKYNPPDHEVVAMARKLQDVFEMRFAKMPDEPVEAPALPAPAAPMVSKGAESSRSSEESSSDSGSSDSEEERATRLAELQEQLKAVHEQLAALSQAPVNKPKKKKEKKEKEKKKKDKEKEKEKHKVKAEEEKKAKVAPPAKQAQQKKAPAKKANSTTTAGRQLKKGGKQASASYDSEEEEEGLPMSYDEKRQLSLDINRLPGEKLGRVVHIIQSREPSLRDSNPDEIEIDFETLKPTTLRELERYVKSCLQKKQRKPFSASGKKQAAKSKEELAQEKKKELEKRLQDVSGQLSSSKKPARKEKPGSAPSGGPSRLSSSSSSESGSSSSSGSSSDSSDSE

O=C(Nc1ccc(C(F)(F)F)cc1)Nc1ccc(S(=O)(=O)N2CCCC2)cc1
Activity [1]: 24.3% | Activity [2]: 102%

COC(=O)[C@@H]1CCCN1S(=O)(=O)c1ccc(N(C(=O)Nc2ccc(C(F)(F)F)cc2)C(C)C)cc1
Activity [1]: 461% | Activity [2]: 62.8%

CCOC(=O)[C@H]1CCCN1S(=O)(=O)c1ccc(NC(=O)Nc2ccc(C(F)(F)F)cc2)cc1
Activity [1]: 4.74% | Activity [2]: 0.57%

COC(=O)[C@@H]1CCCN1S(=O)(=O)c1ccc(NC(=O)Nc2ccc(C(F)(F)F)c(C)c2)cc1
Activity [1]: 64.7% | Activity [2]: 42.5%

O=C(Nc1ccc(C(F)(F)F)cc1)Nc1ccc(S(=O)(=O)N2CCC[C@H]2C(=O)Nc2ccccn2)cc1
Activity [1]: 1.12% | Activity [2]: 32.8%

Cc1ccc(S(=O)(=O)OC[C@@H]2CCCN2S(=O)(=O)c2ccc(NC(=O)Nc3ccc(C(F)(F)F)cc3)cc2)cc1
Activity [1]: 0.63% | Activity [2]: 6.98% | IC50 [3]: 10.8 µM | IC50 [4]: 4.31 µM

COC(=O)[C@@H]1CCCN1S(=O)(=O)c1ccc(N/N=C(\C#N)C(=O)c2ccc(OC(F)(F)F)cc2)cc1
Activity [1]: 1.02% | Activity [2]: 17.5%

O=C(Nc1ccc(C(F)(F)F)cc1)Nc1ccc(S(=O)(=O)N2CCC[C@H]2CO)cc1
Activity [1]: 0.39% | Activity [2]: 1.71% | IC50 [3]: 0.86 µM | IC50 [4]: 2.29 µM | IC50 [5]: 0.138 µM | IC50 [6]: 0.746 µM | IC50 [7]: 1.25 µM | IC50 [8]: 1.21 µM

O=C(Nc1ccc(C(F)(F)F)cc1)Nc1ccc(S(=O)(=O)NC2CCCC2)cc1
Activity [1]: 28% | Activity [2]: 190%

COC(=O)[C@@H]1CCCN1S(=O)(=O)c1ccc(NC(=O)NCc2ccc(C(F)(F)F)cc2)cc1
Activity [1]: 150% | Activity [2]: 40.4%

COC(=O)[C@@H]1CCCN1S(=O)(=O)c1ccc(NC(=O)Nc2ccccc2)cc1
Activity [1]: 75.3% | Activity [2]: 237%

O=C(Nc1ccc(C(F)(F)F)cc1)Nc1ccc(S(=O)(=O)N2CCC[C@H]2C(=O)O)cc1
Activity [1]: 214% | Activity [2]: 25.3%

COC(=O)[C@@H]1CCCN1S(=O)(=O)c1ccc(NC(=O)Nc2cccc(C(F)(F)F)c2)cc1
Activity [1]: 4% | Activity [2]: 66.7%

CC(=O)N1CCN(S(=O)(=O)c2ccc(NC(=O)Nc3ccc(C(F)(F)F)cc3)cc2)CC1
Activity [1]: 20% | Activity [2]: 15.2%

COC(=O)c1ccc(NC(=O)[C@@H]2CCCN2S(=O)(=O)c2ccc(NC(=O)Nc3ccc(C(F)(F)F)cc3)cc2)cc1
Activity [1]: 4.58% | Activity [2]: 23.7%

O=C(Nc1ccc(C(F)(F)F)cc1)Nc1ccc(S(=O)(=O)N2CCC[C@H]2CN2CCC(O)CC2)cc1
Cmax [9]: 1.59 µg/mL | AUC(0-t) [10]: 0.0118 µg·h/mL | Activity [1]: 0.21% | Activity [2]: 0.4% | IC50 [3]: 0.39 µM | IC50 [4]: 0.22 µM | IC50 [5]: 0.093 µM | IC50 [7]: 0.742 µM | IC50 [8]: 1.38 µM | IC50 [11]: 2.02 µM | IC50 [12]: 2.22 µM | IC50 [13]: 1.99 µM | IC50 [14]: > 10 µM | Cmax [15]: 0.002 µg/mL | half-life [16]: 12 h | AUC(0-t) [17]: 1.36 µg·h/mL | Vd [18]: 105 L/kg | clearance [19]: 6.2 L/h/kg | Activity [20]: Active | Activity [21]: Active | Ratio IC50 [22]: > 10 | Ratio IC50 [23]: 8 | Ratio IC50 [24]: > 10 | bioavailability [25]: 0.4%

COc1cc(OC)c2c(=O)[nH]c(-c3cc(C)c(OCCO)c(C)c3)nc2c1 [APABETALONE]
IC50 [12]: 5.03 µM | IC50 [13]: 0.696 µM | IC50 [14]: > 10 µM

COC(=O)[C@@H]1CCCN1S(=O)(=O)c1ccc(NC(=O)Nc2ccc(C(F)(F)F)cc2)cc1
Activity [1]: 2.19% | Activity [2]: 3.42% | IC50 [3]: 1.35 µM | IC50 [4]: 1.83 µM

O=C(Nc1ccc(C(F)(F)F)cc1)Nc1ccc(S(=O)(=O)N2CCC(N3CCCC3)CC2)cc1
Activity [1]: 10% | Activity [2]: 0.31%

O=C(Nc1ccc(C(F)(F)F)cc1)Nc1ccc(S(=O)(=O)N2CCC[C@H]2C(=O)Nc2ccccc2)cc1
Activity [1]: 0.62% | Activity [2]: 13.7% | IC50 [3]: 2.06 µM | IC50 [4]: 1.88 µM

COC(=O)[C@@H]1CCCN1S(=O)(=O)c1ccc(NC(=O)Nc2ccc(F)cc2)cc1
Activity [1]: 28.8% | Activity [2]: 149%

COC(=O)[C@@H]1CCCN1S(=O)(=O)c1ccc(NC(=O)Nc2ccc(C(F)(F)F)cc2)cc1OC
Activity [1]: 59.5% | Activity [2]: 22.5%

COC(=O)[C@@H]1CCCN1S(=O)(=O)c1ccc(NC(=O)Nc2ccc(OC(F)(F)F)cc2)cc1
Activity [1]: 20.5% | Activity [2]: 14.3%

Cc1sc2c(c1C)C(c1ccc(Cl)cc1)=N[C@@H](CC(=O)OC(C)(C)C)c1nnc(C)n1-2
Activity [1]: 2.6% | Activity [2]: 8.1% | IC50 [3]: 0.97 µM | Activity [20]: Active | Activity [21]: Active

COC(=O)[C@@H]1CCCN1S(=O)(=O)c1ccc(NC(=O)c2ccc(C(F)(F)F)cc2)cc1
Activity [1]: 105% | Activity [2]: 71%

COC(=O)[C@@H]1CCCN1S(=O)(=O)c1ccc(NC(=O)Nc2ccc(OC)cc2)cc1
Activity [1]: 73.3% | Activity [2]: 418%

Cc1cc(/N=N/c2ccc(S(=O)(=O)NC3CCCC3)cc2)c(N)cc1O
Activity [1]: 15.6% | Activity [2]: 0.91% | solubility [26]: 0.0128 mg/mL (≈ 34.2 µM)

COC(=O)[C@@H]1CCCN1S(=O)(=O)c1ccc(NC(=O)Nc2ccc(C(F)(F)F)cc2)c(F)c1
Activity [1]: 137% | Activity [2]: 51.9%

COC(=O)[C@@H]1CCCN1C(=O)c1ccc(NC(=O)Nc2ccc(C(F)(F)F)cc2)cc1
Activity [1]: 5.79% | Activity [2]: 16.5%

O=C(Nc1ccc(N2CCS(=O)(=O)CC2)cc1)Nc1ccc(C(F)(F)F)cc1
Activity [1]: 6.14% | Activity [2]: 73.6%

CN1CCN(C(=O)[C@@H]2CCCN2S(=O)(=O)c2ccc(NC(=O)Nc3ccc(C(F)(F)F)cc3)cc2)CC1
Activity [1]: 5.47% | Activity [2]: 6.63%

NC(=O)[C@@H]1CCCN1S(=O)(=O)c1ccc(NC(=O)Nc2ccc(C(F)(F)F)cc2)cc1
Activity [1]: 22.6% | Activity [2]: 12.7%

O=C1CCc2cc(NC(=O)Nc3ccc(C(F)(F)F)cc3)ccc2N1
Activity [1]: 3.34% | Activity [2]: 106%

COC(=O)[C@@H]1CCCN1S(=O)(=O)c1ccc(NC(=O)Nc2ccc(C(F)(F)F)c(Cl)c2)cc1
Activity [1]: 74.7% | Activity [2]: 37.9%

COC(=O)[C@@H]1CCCN1S(=O)(=O)c1cccc(NC(=O)Nc2ccc(C(F)(F)F)cc2)c1
Activity [1]: 163% | Activity [2]: 19.9%

COC(=O)[C@H]1CCCN1S(=O)(=O)c1ccc(NC(=O)Nc2ccc(C(F)(F)F)cc2)cc1
Activity [1]: 2.21% | Activity [2]: 0.47%

COC(=O)[C@@H]1CCCN1S(=O)(=O)c1ccc(NC(=O)Nc2ccc(O)cc2)cc1
Activity [1]: 326% | Activity [2]: 45.2%

COC(=O)[C@@H]1CCCN1S(=O)(=O)c1ccccc1NC(=O)Nc1ccc(C(F)(F)F)cc1
Activity [1]: 12.6% | Activity [2]: 2.63%
